A selection: hits, their analogues and other compounds. The true share with any hit is near 2.1%.
M5 ag – agonists of human muscarinic M5 receptor (CHRM5) | CHO-K1 hM5 cells, Fluo-8 calcium fluorescence; 0% DMSO wells, 100% maximal acetylcholine response | activation, % at 3 µM | hit rate 0.19% among 360,000 | P08912;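 active = activation above the run's mean over test compounds plus 3 SD, cut at about 23% in these data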;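 note: signal is peak over basal fluorescence ratio across the kinetic read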
Target sequence (P08912 whole entry, looked up): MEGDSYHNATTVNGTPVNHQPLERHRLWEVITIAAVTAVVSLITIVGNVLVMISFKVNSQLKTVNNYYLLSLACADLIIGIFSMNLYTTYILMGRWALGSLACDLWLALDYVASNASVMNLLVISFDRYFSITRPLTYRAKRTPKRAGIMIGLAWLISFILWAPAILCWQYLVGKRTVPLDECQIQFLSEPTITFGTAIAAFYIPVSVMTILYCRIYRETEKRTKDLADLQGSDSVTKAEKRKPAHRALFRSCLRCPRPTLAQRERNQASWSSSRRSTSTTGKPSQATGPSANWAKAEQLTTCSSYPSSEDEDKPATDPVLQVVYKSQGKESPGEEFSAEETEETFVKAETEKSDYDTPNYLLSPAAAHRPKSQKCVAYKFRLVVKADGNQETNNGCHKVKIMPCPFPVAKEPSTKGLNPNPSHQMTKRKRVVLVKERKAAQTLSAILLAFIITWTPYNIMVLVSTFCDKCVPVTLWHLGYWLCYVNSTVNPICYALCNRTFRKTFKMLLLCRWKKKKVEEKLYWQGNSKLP
CHRM1 antagonist – blocks human M1 muscarinic receptor; CHO-K1 hM1, Fluo-8 calcium fluorescence, ACh EC80 antagonist; inhibition, % at 3 µM; hit rate 1.3% among 360,000; AID 588852; P11229;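 active = percent inhibition above its own plate's cutoff, namely the mean of that plate's compound wells plus 3 SD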;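 note: peak over basal fluorescence ratio during 140 s after agonist addition; 0% = ACh EC80 plus DMSO and 100% = DMSO alone without agonist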
M1 ag – human M1 muscarinic receptor agonism; P11229; CHO-K1 hM1, Fluo-8 calcium fluorescence, agonist mode; 0% DMSO, 100% acetylcholine EC100; activation, % at 3 µM; hit rate 0.33% among 360,000;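 active = activation above the run's mean compound activation plus 3 SD, cut at about 16% in these data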;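 note: peak over basal fluorescence ratio within a 140 s kinetic read after compound addition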
CHRM5 PAM – positive allosteric modulators of human muscarinic M5 receptor; hit rate 0.3% among 360,000; CHO-K1 hM5, Fluo-8 calcium, ACh EC20 PAM; 0% = ACh EC20, 100% = ACh EC100; activation, % at 3 µM;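 active = activation above the run cutoff, the mean activation of all test compounds plus 3 SD, cut at about 18% in these data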
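Measured by: Fluo-8 calcium fluorescence; material: human M5 receptor in CHO-K1 cells; schedule: Post-acetylcholine fluorescence recording 140 s; benchmarks: low control EC20 acetylcholine (0%), high control EC100 acetylcholine (100%); read-out: Max/basal fluorescence ratio as % of EC20–EC100 ACh window; compound: single dose, 3 µM nominal final test concentration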
CHRM5 antagonist – antagonists of human muscarinic M5 receptor (CHRM5). CHO-hM5 cells, Fluo-8 calcium fluorescence, ACh EC80. inhibition, % at 3 µM. hit rate 0.59% among 360,000;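 active = inhibition above a per-plate cutoff, the mean of that plate's test compounds plus 3 SD, cut at about 27% in these data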;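 note: 0% = acetylcholine EC80 with DMSO and 100% = DMSO without agonist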
CHRM1 PAM – potentiates human M1 receptor response to acetylcholine | P11229 | CHO-K1 hM1, Fluo-8 calcium fluorescence, ACh EC20; 0% = ACh EC20, 100% = maximal ACh | activation, % at 3 µM | hit rate 0.088% among 360,000 | AID 588819; in the data active = activation above about 19%, passing the limit was not always enough
Starred values were filed as active, the others as inactive; . = no result given.

SMILES	M5 ag	CHRM1 antagonist	M1 ag	CHRM5 PAM	CHRM5 antagonist	CHRM1 PAM
COc1ccc(Nc2nc(N3CCCC3)c3ccccc3n2)cc1	-1.8	20.8	-2.5	-3.6	6.3	-20.9
COc1ccc(S(=O)(=O)N(C)C[C@@H]2OCc3cnnn3CCCC(=O)N([C@@H](C)CO)C[C@@H]2C)cc1	1.1	-38.1	4.9	-3.0	-4.9	28.5*
CN(C)S(=O)(=O)c1ccc(NC(=O)c2cc(-c3cccs3)nc3ccccc23)cc1	2.5	41.7*	-1.1	-21.1	22.5	-15.6
CCC(C)[C@H]1CN=C(N)N1CCc1cc(C(F)(F)F)cc(C(F)(F)F)c1 (some centres not stated)	-10.5	16.5	-11.6	-41.8	29.3*	-16.5
Nc1nc2cc3c(cc2cc1C(=O)NCc1ccc(F)cc1)OCO3	11.1	.	.	-19.1	27.0*	.
Cc1cc(C)cc(OCC(=O)NN2Cc3ccccc3C2=N)c1	-9.4	-14.2	-9.2	1.6	8.4	-1.0
CC(C)C(O)(CC#CCN1CCCC1)c1ccccc1 (configuration not stated)	-17.8	99.0*	-8.0	-34.9	42.4*	-25.6
CC1CCCC(C)N1CC(C)(C)NS(=O)(=O)c1ccc(Cl)cc1 (configuration not stated)	-2.7	-1.2	-1.6	0.8	-5.7	2.2
Clc1cccc(CN2CCC3CC2c2cc(N4CCCCC4)ccc23)c1 (configuration not stated)	-0.6	-7.9	-4.9	-1.8	-5.8	3.4
CCOC(=O)/C(=C/C=C1\Sc2ccccc2N1CC)C(C)=O	46.6*	20.8	19.0*	-15.7	23.5	-15.6
Cc1ccc(C(=O)NNC(=S)NC(=O)c2ccc(Cl)cc2)cc1	97.9*	45.3*	98.3*	-30.1	17.8	-37.6
O=C(NC(=S)NNC(=O)c1cccs1)c1ccc(Br)o1	11.1	-16.0	33.2*	-4.2	10.5	-3.8
Clc1cccc(OCCN2CCCC2)c1	-21.1	-8.7	-9.2	-2.8	5.2	0.2
Fc1ccc2[nH]c3c(NCc4ccccc4)ncnc3c2c1	9.7	23.1	2.0	-16.1	36.6*	-4.2
COc1ccc(CC(=O)N(C)CC(=O)Nc2c(C)cccc2C)cc1S(=O)(=O)N1CCOCC1	1.5	-0.7	-1.7	3.0	-2.3	7.5
COc1cccc(NC(=S)N2CCN(C(c3ccccc3)c3ccccc3)CC2)c1	-6.0	20.0	-9.5	-17.4	10.7	-21.7
CCCCCOC(=O)C1=C(C)Nc2ncnn2C1c1cccs1 (configuration not stated)	-0.6	26.9*	-3.2	-18.4	11.6	-9.4
O=C(c1cc([N+](=O)[O-])ccc1N1CCOCC1)N1CCN(S(=O)(=O)c2ccc(F)cc2)CC1	-4.6	27.9*	-2.2	-6.6	14.3	-9.1
CC(C)c1cc(C(=O)NCc2ccc(F)cc2)c(N)s1	4.2	.	.	18.4*	-6.4	.
N#Cc1c(N)c(C#N)c(-c2ccc3c(c2)OCO3)c2c1CCCC2	-2.9	-11.5	-6.8	23.1*	-18.2	3.1
COc1cc(C)c(CN2CCC(Oc3ccc(C(=O)N4CCCC4)cc3)CC2)cc1C	-6.8	-5.6	-4.7	-1.8	-2.4	0.6
CCC(=O)N1CCN(c2ccc(NC(=O)COc3ccccc3[N+](=O)[O-])cc2)CC1	1.9	31.4*	2.2	-20.3	21.6	-13.3
O=C(CSc1nc(NS(=O)(=O)c2ccccc2)cc(=O)[nH]1)Nc1ccccc1Cl	-2.8	-16.0	-5.2	3.9	4.9	10.6
COCCCn1c(N)c(-c2nc3ccccc3n2C)c2nc3ccccc3nc21	9.1	28.1*	4.2	-13.4	13.6	-11.6
O=C(CN1C(=O)CSc2ccc(S(=O)(=O)N3CCOCC3)cc21)NCCCN1CCCCC1	-2.1	38.0*	-5.9	-4.7	11.6	-15.0
SMILES	M5 ag	CHRM1 antagonist	M1 ag	CHRM5 PAM	CHRM5 antagonist	CHRM1 PAM
O=[N+]([O-])c1ccc(/C=C/C2=NN(c3ccccc3)C(c3ccco3)C2)cc1 (configuration not stated)	43.5*	25.5*	18.8*	-12.6	42.2*	-13.3
Cc1ccc(S(=O)(=O)N(C)C[C@H]2OCc3cnnn3CCCC(=O)N([C@@H](C)CO)C[C@H]2C)cc1	0.0	3.5	-4.8	3.6	-10.7	1.2
FC(F)Sc1ccc(NC(=S)NC2CCCCC2)cc1	1.8	17.6	-0.9	-14.0	19.9	-10.4
Cc1nn(C(C)C(=O)NCCCN2CCCCCC2)c(=O)c2c1sc1ccccc12 (configuration not stated)	-7.5	55.2*	-5.9	-2.3	11.6	-21.3
Cc1csc(NC(=O)CSc2nnc(Cc3cccn3C)n2-c2ccc(F)cc2)n1	1.6	-3.0	0.3	1.5	-2.8	5.6
Cc1c(C(=O)NCC(c2ccco2)N2CCCC2)sc2ccccc12 (configuration not stated)	-10.8	-11.5	-6.2	6.9	13.4	3.5
O=C(O)CSc1nnc2c(n1)[nH]c1ccccc12	-5.0	5.0	-2.0	-11.3	34.4*	1.9
NC1=NC[C@@H](CC2CCCCC2)N1CCc1cc(C(F)(F)F)cc(C(F)(F)F)c1	-3.2	35.3*	1.2	-19.6	45.1*	-17.0
O=C(Cn1c(=O)c2cccn2c2cccnc21)N1CCN(c2ccc(Cl)cc2)CC1	1.8	-7.2	-2.5	-0.1	5.4	8.2
CCC1(c2ccc(F)cc2)NC(=O)N(CC(=O)Nc2cccnc2Cl)C1=O (configuration not stated)	16.7	-4.8	16.8*	-8.5	15.0	5.8
Cc1cccc(Cn2c(N3CCCCC3C)nc3c2c(=O)[nH]c(=O)n3C)c1 (configuration not stated)	-5.0	32.1*	-10.1	-3.5	-4.1	-28.0
Cc1cc(C)cc(N(C(=O)C2CCCC2)C2C=CS(=O)(=O)C2)c1 (configuration not stated)	1.2	-12.1	-3.9	-2.0	7.6	3.1
CC(CCCN(C)C)C(Cc1ccccc1)c1ccccc1 (configuration not stated)	-17.9	80.2*	-7.5	-35.5	31.1*	-24.0
COCC1CCCN(C(=O)c2ccc3nc(Cc4cccc(Cl)c4)oc3c2)C1 (configuration not stated)	3.2	-9.3	1.9	-4.7	-0.2	1.1

Compound activity deposited in PubChem BioAssay by The Scripps Research Institute Molecular Screening Center.
